Measured values of several laboratories.
CDK4 with cyclin D3: Cyclin-dependent kinase 4, with cyclin D3 (CDK4, Homo sapiens, UniProt P11802)
CDK4 with cyclin D1: Cyclin-dependent kinase 4, with cyclin D1 (CDK4, Homo sapiens, UniProt P11802)
CHRM2: Muscarinic acetylcholine receptor M2 (CHRM2, Homo sapiens, UniProt P08172)
AMY2: Pancreatic alpha-amylase (AMY2, Sus scrofa, UniProt P00690)

Compound | target | assay | setting | IC50 [µM]
CNS(=O)(=O)c1ccc(Nc2ncc(C(F)(F)F)c(N3CCCC(C)(O)C3)n2)c(C)c1 (stereo not shown) | CDK4 with cyclin D3 | enzyme activity, inhibitor, radiometric |  | 0.71
CN(C)C(=O)c1cc2cnc(Nc3cccc4c(=O)cc(N5CCOCC5)oc34)nc2n1C1CCCC1 | CDK4 with cyclin D1 | enzyme activity, inhibitor, radiometric |  | > 10
CNS(=O)(=O)c1ccc(Nc2ncc(C(F)(F)F)c(N3CCC(C)(O)CC3)n2)c(C)c1 | CDK4 with cyclin D3 | enzyme activity, inhibitor, radiometric |  | 0.201
NC(=O)c1nnn(Cc2cc(Cl)c(C(=O)c3ccc(Cl)cc3)c(Cl)c2)c1N | CHRM2 | cAMP, antagonist |  | 1.85
O=c1c(O)c(-c2ccc(O)c(O)c2)oc2c(Br)c(O)c(Br)c(O)c12 | AMY2 | enzyme activity, inhibitor |  | 19.9
CN(C)C(=O)c1cc2cnc(Nc3cncc(-c4cccc5c(=O)cc(N6CCOCC6)oc45)c3)nc2n1C1CCCC1 | CDK4 with cyclin D1 | enzyme activity, inhibitor, radiometric |  | 0.054
N=C(N)c1ccc(OCCCCCOc2ccc(C(=N)N)cc2)cc1 | Chymotrypsinogen A (Bos taurus, UniProt P00766) | enzyme activity, inhibitor, absorbance |  | > 1750
COc1ccc(-c2oc3cc(Nc4ncc5cc(C(=O)N(C)C)n(C6CCCC6)c5n4)ccc3c(=O)c2F)cc1 | CDK4 with cyclin D1 | enzyme activity, inhibitor, radiometric |  | 1.07
CNS(=O)(=O)c1ccc(Nc2ncc3cc(Cl)c(=O)n(C4CCCC4)c3n2)c(C)c1 | CDK4 with cyclin D3 | enzyme activity, inhibitor, radiometric |  | 0.022
Cc1cc(O)c(-c2ccc([C@@H](C)CN(C)C)cc2)c2c1[nH]c(=O)c1sccc12 | CDK4 with cyclin D1 | enzyme activity, inhibitor |  | > 1
O=C(CCNC(=O)CNC(=O)CC(c1ccccc1)(c1ccccc1)c1ccccc1)NCC1CCN(Cc2ccc(F)cc2)CC1 | CHRM2 | ligand displacement, radioligand | cell membranes | 6.4
NC/C(=C\F)COc1cccc(Cn2c(=S)[nH]c(=O)c3[nH]cnc32)c1 | Voltage-dependent L-type calcium channel subunit alpha-1C (CACNA1C, Homo sapiens, UniProt Q13936) | ion current, inhibitor |  | > 100
CNS(=O)(=O)c1ccc(Nc2ncc(C(F)(F)F)c([C@H]3CC[C@@](C)(O)CC3)n2)c(C)c1 | CDK4 with cyclin D3 | enzyme activity, inhibitor, radiometric |  | 3.47
CN(C)C(=O)c1cc2cnc(Nc3ccc(-c4cccc5c(=O)cc(N6CCNCC6)oc45)cc3)nc2n1C1CCCC1 | CDK4 with cyclin D1 | enzyme activity, inhibitor, radiometric |  | 0.29
C[C@H]1CN(C(=O)CC#N)[C@]12CCN(c1ncnc3[nH]ccc13)C2 | Organic anion transporter 3 (SLC22A8, Homo sapiens, UniProt Q8TCC7) | transporter uptake, inhibitor |  | 6.38
CN(C)C(=O)c1cc2cnc(Nc3ccc(-c4cccc5c(=O)cc(N6CCOCC6)oc45)c(F)c3)nc2n1C1CCCC1 | CDK4 with cyclin D1 | enzyme activity, inhibitor, radiometric |  | 0.116
O=C(CCNC(=O)CNC(=O)CC(c1ccccc1)(c1ccccc1)c1ccccc1)NC[C@H]1CCCN(Cc2ccc(F)cc2)C1 | CHRM2 | ligand displacement, radioligand | cell membranes | 13.7
CN(C)C(=O)c1cc2cnc(Nc3ccc(-c4cccc5c(=O)cc(N6CCOCC6)oc45)cn3)nc2n1C1CCCC1 | CDK4 with cyclin D1 | enzyme activity, inhibitor, radiometric |  | 0.46
O=c1cc(-c2ccc(O)c(O)c2)oc2cc(O)cc(O)c12 | AMY2 | enzyme activity, inhibitor |  | 2.18
